Data reported in ChEMBL document CHEMBL3588833 (ACS Med Chem Lett, 2015).
Calls of active or inactive are those of the source.

Legend:
[1] = molecular target: T1, Sodium channel protein type 10 subunit alpha (Homo sapiens, UniProt Q9Y5Y9); assay: Inhibition of human Nav1.8 expressed in HEK293 cells assessed as reduction in blue fluorescent signal by VSP-FRET assay; type: cell-based
Method in brief: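 hNav1.8 stably expressed in an in-house HEK293 line; membrane-potential VSP-FRET read-out; IC50 from at least three tests on three separate assay runs.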

[2] = molecular target: T1, Sodium channel protein type 10 subunit alpha; assay: Inhibition of human Nav1.8/beta1 expressed in HEK293 cells by manual patch clamp electrophysiology; type: cell-based
Method in brief: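 Recombinantly expressed human Nav1.8 with β1 subunit, recorded by manual whole-cell patch clamp electrophysiology. Inhibition was measured at the channel's V0.5 of inactivation, and IC50 values were derived from these recordings, with the number of determinations (n) reported per compound.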

[3] = Inhibition of Voltage gated sodium channel-mediated TTX-R current in human DRG neurons by manual patch clamp electrophysiology; details: DRG neuron
[4] = Inhibition of Voltage gated sodium channel-mediated TTX-r current in rat DRG neurons by manual patch clamp electrophysiology; details: DRG neuron
[5] = molecular target: T2, Sodium channel protein type 2 subunit alpha (Homo sapiens, UniProt Q99250); assay: Inhibition of human Nav1.2 expressed in HEK293 cells by IonWorks Quattro selectivity assay; type: cell-based
[6] = Tmax in rat at 5 mg/kg, po; type: ADME, organism-based; details: in vivo
[7] = Oral bioavailability in rat at 5 mg/kg; type: ADME, organism-based; details: in vivo
[8] = molecular target: T3, Sodium channel protein type 9 subunit alpha (Homo sapiens, UniProt Q15858); assay: Inhibition of human Nav1.7 expressed in HEK293 cells by IonWorks Quattro assay
[9] = molecular target: T2, Sodium channel protein type 2 subunit alpha; assay: Inhibition of human Nav1.2 expressed in SHSY5Y cells assessed as reduction in blue fluorescent signal by VSP-FRET assay; type: cell-based, SH-SY5Y
[10] = Half life in rat at 5 mg/kg, po; type: ADME, organism-based; details: in vivo
[11] = Plasma clearance in rat at 2 mg/kg, iv; type: ADME, organism-based
[12] = test system: Rattus norvegicus; assay: Antallodynic effect in Sprague-Dawley rat spinal nerve injury-induced neuropathic pain model at 10 or 30 mg/kg; type: functional, organism-based
[13] = Volume of distribution in rat at 2 mg/kg, iv; type: ADME, organism-based; details: in vivo
[14] = molecular target: Sodium channel protein type 5 subunit alpha (Homo sapiens, UniProt Q14524); assay: Inhibition of human Nav1.5 expressed in HEK293 cells by IonWorks Quattro selectivity assay; type: cell-based
[15] = molecular target: Sodium channel protein type 1 subunit alpha (Homo sapiens, UniProt P35498); assay: Inhibition of human Nav1.1 expressed in HEK293 cells by IonWorks Quattro selectivity assay; type: cell-based
[16] = Intrinsic clearance in human liver microsomes; type: ADME; details: read-out: CLH
[17] = Intrinsic clearance in rat liver microsomes; type: ADME; details: read-out: CLH
[18] = Half life in rat at 2 mg/kg, iv; type: ADME, organism-based; details: in vivo
[19] = Plasma clearance in rat at 5 mg/kg, po; type: ADME, organism-based
[20] = molecular target: Voltage-gated inwardly rectifying potassium channel KCNH2 (Homo sapiens, UniProt Q12809)
[21] = test system: Rattus norvegicus; assay: Antallodynic effect in Sprague-Dawley rat tibial nerve transection-induced mechanical allodynia model assessed as 50% shift in paw withdrawal threshold in ipsilateral paw at 10 mg/kg, single dose after 1.5 hrs (reference value: 1.7 +/- 0.2 g); type: functional
Method in brief: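 Rat tibial nerve transection neuropathic pain model; mechanical allodynia read as 50% paw withdrawal threshold (g) of the ipsilateral hindpaw. The threshold is taken at baseline and again 1.5 h after a single dose. Data are given as mean ± SEM, with significance set at P < 0.05.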

[22] = Solubility of the compound at pH 7.2; type: physicochemical; details: buffer
[23] = Tmax in rat at 3 mg/kg, po; type: ADME, organism-based; details: in vivo
[24] = Half life in rat at 3 mg/kg, po; type: ADME, organism-based; details: in vivo
[25] = Plasma clearance in rat at 3 mg/kg, po; type: ADME, organism-based
[26] = Oral bioavailability in dog at 0.25 mg/kg; type: ADME, organism-based, Canis lupus familiaris; details: in vivo
[27] = Plasma clearance in dog at 0.25 mg/kg, po; type: ADME, organism-based, Canis lupus familiaris
[28] = Tmax in dog at 0.25 mg/kg, po; type: ADME, organism-based, Canis lupus familiaris; details: in vivo
[29] = Half life in dog at 0.1 mg/kg, iv; type: ADME, organism-based, Canis lupus familiaris; details: in vivo
[30] = Plasma clearance in dog at 0.1 mg/kg, iv; type: ADME, organism-based, Canis lupus familiaris
[31] = test system: Rattus norvegicus; assay: Antallodynic effect in Sprague-Dawley rat tibial nerve transection-induced mechanical allodynia model assessed as 50% shift in paw withdrawal threshold in ipsilateral paw at 40 mg/kg, single dose after 1.5 hrs (reference value: 1.7 +/- 0.3 g); type: functional
Method in brief: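 Tibial nerve transection neuropathic pain model in rat; single dose of 40 mg/kg; 50% paw withdrawal threshold of ipsilateral hindpaw measured 1.5 h post-dose against pre-dose baseline; pregabalin 10 mg/kg as comparator; mean ± SEM, P < 0.05 significance.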

[32] = Volume of distribution in dog at 0.1 mg/kg, iv; type: ADME, organism-based, Canis lupus familiaris; details: in vivo
[33] = molecular target: T3, Sodium channel protein type 9 subunit alpha; assay: Inhibition of human Nav1.7 expressed in SHSY5Y cells by FRET assay; type: cell-based, SH-SY5Y
[34] = molecular target: T2, Sodium channel protein type 2 subunit alpha; assay: Inhibition of human Nav1.2 expressed in SHSY5Y cells by IonWorks Quattro selectivity assay; type: cell-based, SH-SY5Y
[35] = molecular target: Sodium channel protein type 3 subunit alpha (Homo sapiens, UniProt Q9NY46); assay: Inhibition of human Nav1.3 expressed in SHSY5Y cells by IonWorks Quattro selectivity assay; type: cell-based, SH-SY5Y
[36] = Volume of distribution in rat at 1 mg/kg, iv; type: ADME, organism-based; details: in vivo
[37] = Plasma clearance in rat at 1 mg/kg, iv; type: ADME, organism-based
[38] = Oral bioavailability in rat at 2 mg/kg; type: ADME, organism-based; details: in vivo
[39] = Unbound plasma concentration in Sprague-Dawley rat at 40 mg/kg single dose; type: ADME, organism-based
[40] = test system: Rattus norvegicus; assay: Toxicity in Sprague-Dawley rat assessed as effect on vertical or horizontal movement at 250 mg/kg, po single dose; type: organism-based; details: in vivo
Method in brief: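 Rats given a single oral dose of 250 mg/kg; horizontal and vertical locomotor movements compared with vehicle-treated controls.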

[41] = Plasma clearance in rat at 2 mg/kg, po; type: ADME, organism-based
[42] = Half life in rat at 1 mg/kg, iv; type: ADME, organism-based; details: in vivo
[43] = Tmax in rat at 2 mg/kg, po; type: ADME, organism-based; details: in vivo

T1 sequence (Q9Y5Y9 whole entry): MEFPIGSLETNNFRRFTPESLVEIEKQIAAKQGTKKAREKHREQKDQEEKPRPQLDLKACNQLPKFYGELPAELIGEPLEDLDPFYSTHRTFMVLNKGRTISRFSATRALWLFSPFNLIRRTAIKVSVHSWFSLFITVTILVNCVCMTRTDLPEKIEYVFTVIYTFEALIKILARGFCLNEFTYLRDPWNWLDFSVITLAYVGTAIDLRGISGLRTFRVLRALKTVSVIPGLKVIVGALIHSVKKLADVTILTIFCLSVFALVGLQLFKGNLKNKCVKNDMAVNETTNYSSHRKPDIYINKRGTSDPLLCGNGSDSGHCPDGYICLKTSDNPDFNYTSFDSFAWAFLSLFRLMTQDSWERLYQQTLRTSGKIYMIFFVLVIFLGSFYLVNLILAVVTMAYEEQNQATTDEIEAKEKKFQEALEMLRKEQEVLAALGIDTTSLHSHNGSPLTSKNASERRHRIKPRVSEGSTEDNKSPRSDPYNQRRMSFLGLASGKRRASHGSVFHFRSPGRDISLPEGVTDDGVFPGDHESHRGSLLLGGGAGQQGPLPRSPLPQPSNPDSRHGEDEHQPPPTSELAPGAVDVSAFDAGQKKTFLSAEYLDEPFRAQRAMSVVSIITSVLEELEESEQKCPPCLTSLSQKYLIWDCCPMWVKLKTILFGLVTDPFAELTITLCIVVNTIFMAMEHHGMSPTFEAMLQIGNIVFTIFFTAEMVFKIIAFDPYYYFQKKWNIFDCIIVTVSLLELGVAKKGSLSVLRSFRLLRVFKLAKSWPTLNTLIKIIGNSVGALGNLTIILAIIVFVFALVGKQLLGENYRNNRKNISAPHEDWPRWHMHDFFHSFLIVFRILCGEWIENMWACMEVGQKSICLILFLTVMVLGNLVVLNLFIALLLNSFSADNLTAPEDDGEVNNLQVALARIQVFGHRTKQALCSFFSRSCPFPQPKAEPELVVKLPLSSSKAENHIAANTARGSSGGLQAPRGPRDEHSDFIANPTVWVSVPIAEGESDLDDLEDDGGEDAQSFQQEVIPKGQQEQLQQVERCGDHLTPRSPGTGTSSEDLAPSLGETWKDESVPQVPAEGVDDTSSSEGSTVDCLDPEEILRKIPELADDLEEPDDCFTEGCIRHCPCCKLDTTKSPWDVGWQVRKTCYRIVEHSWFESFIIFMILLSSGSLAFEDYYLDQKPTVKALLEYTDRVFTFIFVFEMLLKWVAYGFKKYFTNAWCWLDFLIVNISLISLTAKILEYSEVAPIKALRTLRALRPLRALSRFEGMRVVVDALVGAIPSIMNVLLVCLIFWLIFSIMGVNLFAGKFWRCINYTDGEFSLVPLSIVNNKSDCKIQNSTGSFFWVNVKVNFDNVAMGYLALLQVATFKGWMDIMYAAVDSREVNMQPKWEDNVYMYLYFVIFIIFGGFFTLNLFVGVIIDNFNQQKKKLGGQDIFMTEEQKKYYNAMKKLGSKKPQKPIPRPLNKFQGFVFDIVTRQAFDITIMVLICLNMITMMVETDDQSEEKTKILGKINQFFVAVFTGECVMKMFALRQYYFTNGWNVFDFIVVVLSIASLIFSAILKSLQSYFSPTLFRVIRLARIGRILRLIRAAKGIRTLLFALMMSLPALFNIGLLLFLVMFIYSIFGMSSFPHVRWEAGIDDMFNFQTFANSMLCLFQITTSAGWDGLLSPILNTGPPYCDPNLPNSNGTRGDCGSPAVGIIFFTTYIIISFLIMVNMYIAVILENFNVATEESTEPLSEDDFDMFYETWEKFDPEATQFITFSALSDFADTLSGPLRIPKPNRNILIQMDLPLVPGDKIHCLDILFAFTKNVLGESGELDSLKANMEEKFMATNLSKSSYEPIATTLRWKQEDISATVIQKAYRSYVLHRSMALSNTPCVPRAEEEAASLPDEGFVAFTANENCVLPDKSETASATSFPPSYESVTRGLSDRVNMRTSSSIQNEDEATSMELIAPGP
T3 sequence (Q15858 whole entry): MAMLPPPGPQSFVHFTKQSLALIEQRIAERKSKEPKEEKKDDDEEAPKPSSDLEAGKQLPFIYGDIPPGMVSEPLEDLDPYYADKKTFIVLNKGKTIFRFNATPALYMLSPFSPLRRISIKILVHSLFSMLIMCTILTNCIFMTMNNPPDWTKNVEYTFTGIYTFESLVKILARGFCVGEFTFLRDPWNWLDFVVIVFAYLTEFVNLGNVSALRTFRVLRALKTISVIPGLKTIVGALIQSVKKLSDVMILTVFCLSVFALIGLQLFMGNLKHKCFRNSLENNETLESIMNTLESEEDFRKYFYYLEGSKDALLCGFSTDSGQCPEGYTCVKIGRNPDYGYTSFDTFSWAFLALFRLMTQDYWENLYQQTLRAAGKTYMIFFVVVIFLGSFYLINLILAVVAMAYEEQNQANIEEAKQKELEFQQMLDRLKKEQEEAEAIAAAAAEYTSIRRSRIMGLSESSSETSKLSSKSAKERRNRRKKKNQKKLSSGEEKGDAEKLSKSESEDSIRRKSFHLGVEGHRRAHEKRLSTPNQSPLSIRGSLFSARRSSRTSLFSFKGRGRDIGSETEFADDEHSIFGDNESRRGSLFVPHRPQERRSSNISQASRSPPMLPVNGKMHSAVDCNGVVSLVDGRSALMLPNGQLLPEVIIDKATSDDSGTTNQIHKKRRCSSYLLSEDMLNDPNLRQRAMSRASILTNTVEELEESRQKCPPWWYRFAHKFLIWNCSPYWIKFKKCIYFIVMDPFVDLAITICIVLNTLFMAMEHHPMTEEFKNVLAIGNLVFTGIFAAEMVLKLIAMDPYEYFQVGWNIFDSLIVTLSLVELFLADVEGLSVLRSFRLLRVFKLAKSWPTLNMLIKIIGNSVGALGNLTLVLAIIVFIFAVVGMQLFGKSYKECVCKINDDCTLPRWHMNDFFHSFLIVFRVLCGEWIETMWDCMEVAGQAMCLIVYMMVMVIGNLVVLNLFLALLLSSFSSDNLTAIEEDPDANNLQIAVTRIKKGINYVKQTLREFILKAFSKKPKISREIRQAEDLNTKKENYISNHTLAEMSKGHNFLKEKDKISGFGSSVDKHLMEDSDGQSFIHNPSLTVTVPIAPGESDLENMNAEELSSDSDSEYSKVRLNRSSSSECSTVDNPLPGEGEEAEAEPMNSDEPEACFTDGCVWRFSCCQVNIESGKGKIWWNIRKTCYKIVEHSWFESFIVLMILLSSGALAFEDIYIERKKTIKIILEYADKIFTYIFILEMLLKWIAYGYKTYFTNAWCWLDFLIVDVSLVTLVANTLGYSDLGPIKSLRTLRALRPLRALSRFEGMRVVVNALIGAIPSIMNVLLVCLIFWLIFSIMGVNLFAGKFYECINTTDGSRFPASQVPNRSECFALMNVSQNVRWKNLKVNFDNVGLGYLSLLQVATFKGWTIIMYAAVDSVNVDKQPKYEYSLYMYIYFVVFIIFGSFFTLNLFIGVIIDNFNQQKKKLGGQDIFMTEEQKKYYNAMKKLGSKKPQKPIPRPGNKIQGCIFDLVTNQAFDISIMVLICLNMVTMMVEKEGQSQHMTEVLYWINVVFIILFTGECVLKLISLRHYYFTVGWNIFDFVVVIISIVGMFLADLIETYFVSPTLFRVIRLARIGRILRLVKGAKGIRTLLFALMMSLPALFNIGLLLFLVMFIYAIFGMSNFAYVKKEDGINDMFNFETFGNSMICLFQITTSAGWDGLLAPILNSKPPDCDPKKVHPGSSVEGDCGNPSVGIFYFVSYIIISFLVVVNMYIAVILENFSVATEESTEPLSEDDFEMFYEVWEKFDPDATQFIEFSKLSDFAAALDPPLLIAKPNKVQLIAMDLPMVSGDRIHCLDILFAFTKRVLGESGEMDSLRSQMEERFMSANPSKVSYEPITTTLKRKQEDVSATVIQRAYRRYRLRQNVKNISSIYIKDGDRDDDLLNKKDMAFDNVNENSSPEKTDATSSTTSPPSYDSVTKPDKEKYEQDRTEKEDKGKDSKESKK
Sequence of Voltage-gated inwardly rectifying potassium channel KCNH2 (Q12809 whole entry): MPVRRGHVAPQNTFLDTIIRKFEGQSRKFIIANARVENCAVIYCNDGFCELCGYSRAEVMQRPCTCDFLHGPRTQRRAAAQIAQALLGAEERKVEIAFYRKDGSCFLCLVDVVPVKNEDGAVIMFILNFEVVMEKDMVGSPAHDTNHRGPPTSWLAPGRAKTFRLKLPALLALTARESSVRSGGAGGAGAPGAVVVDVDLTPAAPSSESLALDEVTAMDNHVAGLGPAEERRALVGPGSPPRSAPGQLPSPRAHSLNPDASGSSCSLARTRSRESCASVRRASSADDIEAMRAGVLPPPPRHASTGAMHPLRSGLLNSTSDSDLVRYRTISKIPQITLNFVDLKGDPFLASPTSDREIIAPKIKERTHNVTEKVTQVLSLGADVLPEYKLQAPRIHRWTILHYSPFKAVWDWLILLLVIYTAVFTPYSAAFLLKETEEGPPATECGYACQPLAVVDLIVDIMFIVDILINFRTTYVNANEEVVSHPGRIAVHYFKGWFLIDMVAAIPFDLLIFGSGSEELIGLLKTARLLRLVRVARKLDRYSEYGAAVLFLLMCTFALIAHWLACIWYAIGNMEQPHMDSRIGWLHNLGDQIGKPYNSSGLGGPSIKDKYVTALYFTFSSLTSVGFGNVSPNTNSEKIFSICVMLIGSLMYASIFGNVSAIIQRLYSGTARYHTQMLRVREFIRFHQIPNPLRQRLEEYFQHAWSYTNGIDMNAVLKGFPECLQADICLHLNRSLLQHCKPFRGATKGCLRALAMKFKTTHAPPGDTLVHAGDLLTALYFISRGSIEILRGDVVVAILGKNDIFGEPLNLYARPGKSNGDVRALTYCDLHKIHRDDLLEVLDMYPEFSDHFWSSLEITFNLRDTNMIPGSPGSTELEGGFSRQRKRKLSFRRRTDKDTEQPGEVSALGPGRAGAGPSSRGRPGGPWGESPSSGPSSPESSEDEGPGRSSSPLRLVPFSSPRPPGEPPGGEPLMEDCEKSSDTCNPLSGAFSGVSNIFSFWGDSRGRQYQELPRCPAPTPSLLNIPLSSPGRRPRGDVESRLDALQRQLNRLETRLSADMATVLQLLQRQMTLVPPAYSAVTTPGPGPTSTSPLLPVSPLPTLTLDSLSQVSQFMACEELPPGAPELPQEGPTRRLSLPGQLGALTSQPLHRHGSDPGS

Cn1nccc1C(=O)Nc1ccc(-c2ccc(F)cc2Cl)c(N)n1
IC50 [1]: > 31 µM

CNC(=O)c1ccc(-c2cc(Cl)cc(Cl)c2Cl)c(N)n1
IC50 [2]: 0.19 µM
IC50 [3]: 0.31 µM
IC50 [4]: 0.44 µM
IC50 [5]: 12.8 µM
Tmax [6]: 1 h
bioavailability [7]: 91%
IC50 [8]: 19 µM
IC50 [9]: 14 µM
half-life [10]: 4.6 h
clearance [11]: 11.7 mL/min/kg
Activity [12]: Active
Vd [13]: 3 L/kg
IC50 [14]: 9 µM
IC50 [15]: 13 µM
microsomal CLint [16]: 7.1 µL/min/mg
microsomal CLint [17]: < 9 µL/min/mg
half-life [18]: 4 h
CL/F [19]: 13.3 mL/min/kg
IC50 [20]: 30 µM
IC50 [1]: 2.6 µM

COc1ccc(Cl)c(-c2ccc(NC(=O)C(C)C)nc2N)c1
IC50 [1]: 4 µM

Cn1nccc1C(=O)Nc1ccc(-c2ccccc2Cl)c(N)n1
IC50 [1]: 4.9 µM

CC(C)C[C@H](CN)CC(=O)O [PREGABALIN]
Activity [21]: 5.8 g

Cc1nocc1C(=O)Nc1ccc(-c2cc(Cl)cc(Cl)c2Cl)c(N)n1
solubility [22]: < 0.1 µg/mL

Cn1nccc1C(=O)Nc1ccc(-c2ccccc2OC(F)(F)F)c(N)n1
IC50 [1]: 2.4 µM

CNC(=O)c1ccc(-c2ccccc2Cl)c(N)n1
IC50 [1]: > 32 µM

CC(=O)Nc1ccc(-c2cc(Cl)cc(Cl)c2Cl)c(N)n1
Tmax [23]: 0.75 h
IC50 [9]: 3.5 µM
microsomal CLint [16]: 41 µL/min/mg
microsomal CLint [17]: 29 µL/min/mg
half-life [24]: 4.1 h
IC50 [1]: 0.16 µM
CL/F [25]: 204 mL/min/kg

CNC(=O)c1ccc(-c2cc(Cl)ccc2Cl)c(N)n1
IC50 [1]: 12 µM

COc1ccc(Cl)c(-c2ccc(NC(=O)c3conc3C)nc2N)c1
IC50 [1]: 0.5 µM

CNC(=O)c1ccc(-c2cc(Cl)cc(Cl)c2)c(N)n1
IC50 [1]: > 32 µM

Cn1nccc1C(=O)Nc1ccc(-c2cc(Cl)ccc2Cl)c(N)n1
IC50 [1]: 0.92 µM

Cc1nocc1C(=O)Nc1ccc(-c2ccccc2OC(F)(F)F)c(N)n1
IC50 [2]: 0.26 µM
IC50 [4]: 0.33 µM
bioavailability [26]: 63%
CL/F [27]: 10 mL/min/kg
Tmax [28]: 3.5 h
half-life [29]: 9.7 h
clearance [30]: 6.2 mL/min/kg
Activity [31]: Active
Vd [32]: 5.3 L/kg
IC50 [20]: > 30 µM
IC50 [33]: 10 µM
IC50 [1]: 0.53 µM
IC50 [34]: 10 µM
IC50 [35]: 10 µM

COc1ccc(Cl)cc1-c1ccc(NC(=O)c2ccnn2C)nc1N
IC50 [1]: 7.4 µM

Nc1nnc(-c2cccc(Cl)c2Cl)c(N)n1 [LAMOTRIGINE]
IC50 [9]: 17 µM
IC50 [1]: 98 µM

Cn1nccc1C(=O)Nc1ccc(-c2cc(Cl)cc(Cl)c2Cl)c(N)n1
solubility [22]: < 0.1 µg/mL
IC50 [1]: 0.75 µM

CNC(=O)c1cnc(N)c(-c2cc(Cl)cc(Cl)c2Cl)c1
IC50 [9]: 6.9 µM
IC50 [1]: 24 µM

CNC(=O)c1ccc(-c2ccc(Cl)cc2)c(N)n1
IC50 [1]: > 32 µM

COc1ccc(Cl)c(-c2ccc(NC(=O)c3ccnn3C)nc2N)c1 [PF-04531083]
IC50 [2]: 0.19 µM
IC50 [3]: 0.2 µM
IC50 [4]: 0.54 µM
Vd [36]: 2.25 L/kg
clearance [37]: 6.7 mL/min/kg
bioavailability [38]: 59%
IC50 [8]: 36 µM
fraction unbound [39]: 0.2
Activity [40]: Non-toxic
CL/F [41]: 11.4 mL/min/kg
IC50 [14]: 37 µM
IC50 [15]: 37 µM
half-life [42]: 3.9 h
Activity [31]: 7.3 g
IC50 [1]: 0.7 µM
Tmax [43]: 1.3 h

CNC(=O)c1ccc(-c2cccc(Cl)c2)c(N)n1
IC50 [1]: > 32 µM
